OX1R antag-1 – OX1R (human) antagonism; OX1R-expressing cells, FRET antagonist read-out; inhibition, % at 6.6 µM; 330,000 compounds, 1.8% hits; in the data active means inhibition mostly above about 38%, no sharp cut-off; inactive means mostly below about 40%;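 further: 0% = agonist challenge alone and 100% = reference antagonist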
CHO parental Ca – counter-screen: ATP calcium response change in parental CHO cells | parental CHO-K1, ATP-induced calcium, Fluo-8 fluorescence | inhibition, % at 5.6 µM | 330,000 compounds, 0.63% hits | AID 463079;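 active means inhibition above that plate's mean sample inhibition plus 3 SD, cut at about 26% in these data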;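 further: 0% = ATP-challenged DMSO wells and 100% = DMSO wells without ATP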
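Material: parental CHO cells / Compound: single nominal dose of 5.6 µM per compound / Signal: Fluo-8 fluorescence / Replicates: singlicate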
OX1R antag-2 – blocks the human orexin 1 receptor; O43613; CHO/OX1R cells, Fluo-8 calcium fluorescence, orexin A; inhibition, % at 5 µM; 330,000 compounds, 0.43% hits;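 active means inhibition above its plate's threshold, mean inhibition of all tested compounds on the plate plus 3 SD, cut at about 37% in these data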;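 further: 0% = orexin A challenge wells and 100% = SB-334867-A antagonist wells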
GalR3 antag – blocks the human galanin receptor 3 | inhibition, % at 3 µM | 360,000 compounds, 0.44% hits | O60755 | HEK293 GalR3-CNG cAMP membrane potential fluorescence; galR3 body fused to GalR1 C-terminus | AID 651719;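 active means inhibition above the screen-wide average plus 3 SD, cut at about 13% in these data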;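 further: forskolin and galanin both at EC90 stimulate the cells; cAMP rise reported by CNG channel membrane potential dye signal; 0% = forskolin plus galanin with DMSO and 100% = forskolin alone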
Target sequence (O60755 1-299 limits assumed): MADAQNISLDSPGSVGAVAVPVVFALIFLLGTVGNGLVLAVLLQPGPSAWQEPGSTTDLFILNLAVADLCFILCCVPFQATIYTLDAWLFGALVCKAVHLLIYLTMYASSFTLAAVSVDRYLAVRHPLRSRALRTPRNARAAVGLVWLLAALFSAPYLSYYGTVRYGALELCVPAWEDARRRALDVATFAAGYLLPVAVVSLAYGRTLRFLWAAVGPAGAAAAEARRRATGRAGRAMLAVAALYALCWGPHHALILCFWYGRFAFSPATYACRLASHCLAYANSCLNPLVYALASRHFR
GPR7 antag – human neuropeptides B/W receptor 1 antagonism; P48145; inhibition, % at 4.4 µM; AID 1861; 290,000 compounds, 1.1% hits; GPR7-expressing cells, fluorescence antagonist assay; in the data active means inhibition above about 16%, passing the limit was not always enough;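 further: cells stimulated with the agonist NPW; 0% = agonist with vehicle and 100% = vehicle without agonist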
Target sequence (P48145 whole entry, looked up): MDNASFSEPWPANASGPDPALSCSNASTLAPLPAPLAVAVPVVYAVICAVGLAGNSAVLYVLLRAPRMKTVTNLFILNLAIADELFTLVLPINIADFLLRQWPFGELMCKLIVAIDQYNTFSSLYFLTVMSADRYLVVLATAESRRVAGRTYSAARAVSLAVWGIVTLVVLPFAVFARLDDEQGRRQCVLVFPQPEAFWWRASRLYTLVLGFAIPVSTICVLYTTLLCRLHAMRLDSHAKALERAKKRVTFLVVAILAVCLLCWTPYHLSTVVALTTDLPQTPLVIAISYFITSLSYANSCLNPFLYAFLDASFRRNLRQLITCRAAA
An asterisk follows results filed as active; . = no result given. Shown are actives, neighbours in structure and some others; about 3.1% of the full set was active somewhere.

SMILES | OX1R antag-1 | CHO parental Ca | OX1R antag-2 | GalR3 antag | GPR7 antag
Cc1noc(C)c1CSCC(=O)Nc1ccc(S(=O)(=O)C(F)F)cc1 | 12.8 | -13.2 | -0.2 | -2.1 | .
CCN(CC)C(=O)Oc1ccc(Cl)c2cccnc12 | 28.1 | 3.9 | 1.8 | 0.2 | -9.7
CCN(CC)CCNC(=O)c1ccc2c(c1NCCO)C(=O)c1ccccc1C2=O | 88.6* | -15.2 | -20.5 | -4.4 | -3.9
Cc1nn(-c2ccccc2)nc1C(=O)Nc1ccccc1C(=O)NCC1CC1 | . | . | . | -8.3 | .
COC(=O)[C@@]12C[C@@H](CC(=O)NCc3ccc(OC)c(OC)c3)C(=O)N(Cc3cccc4ccccc34)C1=CCC(C)(C)C2 | . | . | . | -1.3 | .
C[C@@H]1CN([C@@H](C)CO)C(=O)CCCn2cc(nn2)CO[C@H]1CN(C)C(=O)Nc1ccc2c(c1)OCO2 | . | . | . | -3.8 | .
COCCN1C(=O)c2ccc(C(=O)Nc3nccs3)cc2C1=O | 45.9* | 4.6 | -5.4 | -4.3 | -8.4
O=C(Nc1nccs1)c1ccc([N+](=O)[O-])cc1 | 41.6* | -7.6 | -11.2 | -7.0 | 0.9
CCOC(=O)c1ccc(NC(=S)N2CCSC2c2ccc(Br)cc2)cc1 (stereo not drawn) | 3.6 | 45.7* | 55.3* | -11.8 | 12.8
CC1(C(=O)NS(=O)(=O)c2ccc(F)cc2F)CCN1C(=O)CCc1ccccc1 (stereo not drawn) | . | . | . | 1.5 | .
O=C1CSC(c2cccs2)N1c1nncs1 (stereo not drawn) | . | . | . | -2.3 | .
O=C1/C(=C/c2ccc(O)c(O)c2)Oc2cc(O)ccc21 | 23.9 | 14.8 | 14.4 | 3.2 | .
CC(C)(C)CC(C)(C)NC(=S)NC1CCN(Cc2ccccc2)CC1 | 1.9 | 0.7 | -20.4 | -2.7 | 27.5*
O=C(CSc1ccccc1)N1CCc2ccccc21 | 24.0 | -21.3 | -26.9 | 0.9 | 4.6
O=c1ccn([C@@H]2O[C@H](CNCc3ccc(-c4cc(C(F)(F)F)ccc4Cl)o3)[C@@H](O)[C@H]2O)c(=O)[nH]1 | . | . | . | 2.3 | .
O=C(O)c1cccc2c1/C(=N/Nc1ccc([N+](=O)[O-])cc1[N+](=O)[O-])c1ccccc1-2 | 5.7 | 10.9 | 2.5 | . | -16.5
Oc1cc(-n2cccn2)c(O)cc1-n1cccn1 | 7.3 | 1.0 | -13.5 | -10.9 | 46.3*
CC(=O)Nc1nn(C)c2nc3ccc(C)cc3cc12 | 17.8 | -9.0 | -6.0 | -8.2 | 2.6
Cc1cc(NC(=O)COC(=O)c2cc([N+](=O)[O-])ccc2N2CCOCC2)ccc1Br | 36.9* | 6.5 | -17.8 | -7.8 | .
COc1cc(C)c(Br)cc1S(=O)(=O)NCc1cccs1 | 29.5 | -14.6 | -11.5 | -4.0 | -10.7
N#Cc1[nH]nc2nc[nH]c(=O)c12 | . | . | . | -6.8 | .
Cc1cc(C(C)(C)C)oc1C(=O)N(CC(=O)NC1CCCC1)Cc1ccccc1Cl | 88.5* | 24.6 | 105.4* | -7.0 | 6.9
COc1ccc(C(NC(=O)c2c(F)c(F)c(F)c(F)c2F)c2ccccc2)cc1 (stereo not drawn) | 15.1 | -23.1 | -6.1 | -9.7 | 31.5*
O=C(/C=C/c1cccs1)c1ccco1 | . | . | . | -9.6 | .
COc1ccc(N(C)S(=O)(=O)c2cccc3cccnc23)c(OC)c1 | 21.6 | -0.3 | -8.7 | -6.6 | -0.6
SMILES | OX1R antag-1 | CHO parental Ca | OX1R antag-2 | GalR3 antag | GPR7 antag
COCCn1nnnc1C(c1ccc(OC)cc1OC)N1CCN(c2ccccc2F)CC1 (stereo not drawn) | 37.4 | -22.9 | -13.7 | -2.6 | 20.9*
Cc1ccc(CN2CCN(Cc3cc4ccccc4o3)CC2CCO)cc1 (stereo not drawn) | 24.7 | -13.6 | -30.6 | -10.1 | -9.9
COc1ccc(C2=Nn3c([n+](C)c4ccccc43)SC2)cc1 | 41.8* | -17.8 | -33.0 | -3.0 | -5.8
CC(C)[C@H](NS(=O)(=O)c1ccccc1F)C(=O)NC1CCCCC1 | 39.1* | -11.3 | 29.3 | -6.2 | .
COc1cc(/C=C(/C(=O)c2cccs2)c2nc3ccccc3[nH]2)ccc1O | 10.1 | -5.5 | -16.6 | -4.1 | -4.7
Cn1c(CN2CCCC2)nc2cc(NC(=O)c3ccc(Cl)cc3)ccc21 | 4.7 | -15.8 | -42.5 | -5.1 | -1.0
Cc1ccc(OCC(=O)N2N=C(C(F)(F)F)CC2(O)C(C)(C)C)cc1C (stereo not drawn) | 28.9 | 80.0* | 29.7 | -5.9 | 4.2
O=[N+]([O-])c1ccc(S(=O)(=O)c2cccc(C(F)(F)F)c2)nc1 | 39.7 | 41.0* | 30.8 | . | .
CN=c1c([N+](=O)[O-])nn(-c2ccc3c(c2)OCCO3)n1O | 61.5* | -1.7 | -19.1 | -4.4 | -4.6
O=C(COc1ccc(F)cc1Cl)Nc1ccccc1C(=O)N1CCCCC1 | 25.1 | 98.9* | -35.4 | 1.4 | .
O=C(Nn1c(C2CCCCC2)nc2ccccc2c1=O)c1ccc(Cl)c([N+](=O)[O-])c1 | 52.6* | -21.9 | -18.9 | -5.7 | -16.0
COC(=O)c1c(C)oc2ccc(NS(=O)(=O)c3cccs3)cc12 | 40.5* | 8.8 | -3.4 | -5.4 | -15.4
COc1ccc(C(=O)c2nccc3cc(OC)c(OC)cc23)cc1OC | 69.0* | -6.3 | -24.8 | . | .
COc1ccc(NC(=O)COC(=O)C2CCN(C(=O)c3ccc(Cl)cc3)CC2)c([N+](=O)[O-])c1 | 37.6* | -18.2 | 10.4 | -4.8 | .
Cc1cccc(Cl)c1NC(=O)NCCCN1CCOCC1 | . | . | . | -1.0 | .
COCC1CN(CCc2ccc(F)cc2)S(=O)(=O)c2c(F)cccc2O1 (stereo not drawn) | . | . | . | -2.6 | .
COc1cccc(NC(=O)CCc2nc(-c3ccccc3F)no2)c1 | 2.7 | -13.7 | 0.0 | -5.7 | -1.4
CC(=O)Nc1ncc(Cc2cc(Cl)ccc2Cl)s1 | 69.8* | -6.8 | -21.7 | 1.1 | 13.1
CCN(Cc1nc2cc(Cl)ccc2c(=O)[nH]1)C(=O)c1ccc(C)c(NC(=O)c2ccco2)c1 | 76.4* | -29.3 | 24.7 | 1.3 | .
CCc1ccc(S(=O)(=O)/N=C2/C=C(Sc3ncn[nH]3)C(=O)c3ccccc32)cc1 | 67.5* | -12.2 | -13.5 | . | -12.9
O=C1Nc2cc(Cl)ccc2Nc2cscc21 | 3.9 | -1.4 | -20.9 | -6.7 | .
COc1ccc(Nc2ncnc3ccc([N+](=O)[O-])cc23)c(OC)c1 | 66.5* | -4.9 | -8.0 | -1.4 | 1.1
CC1(C)Cc2c(sc(NC(=O)c3ccc(C(=O)c4ccccc4)cc3)c2C(N)=O)C(C)(C)N1 | 3.2 | 29.1* | 28.4 | -3.1 | 17.2
O=C1CC2CCCC(C1)S2=O (stereo not drawn) | . | . | . | 0.5 | .
Nc1ccn(C2CCCCO2)c(=O)n1 (stereo not drawn) | . | . | . | -2.6 | .
O=C(CN1C(=O)c2ccccc2C1=O)NC1CCS(=O)(=O)C1 (stereo not drawn) | . | . | . | -7.1 | .
CC(C)Cn1c(N)c(C(=O)COC(=O)c2cc(F)cc(F)c2)c(=O)n(C)c1=O | 29.2 | -7.1 | -8.4 | -7.0 | 18.1*
O=C(/C=C/[C@H]1O[C@@H](n2cnc3c(NC(=O)c4ccccc4)ncnc32)[C@H](O)[C@@H]1O)NCC1CCCO1 (stereo partly drawn) | . | . | . | -5.9 | .
Nc1nc2c(ncn2[C@@H]2O[C@H](C(=O)NCC(F)(F)F)[C@@H](O)[C@H]2O)c(=O)[nH]1 | . | . | . | 4.2 | .
